In ChEMBL document CHEMBL4680121, “Development of (4-methoxyphenyl)-1H-tetrazol-5-amine regioisomers as a new class of selective antitubercular agents” (Eur J Med Chem, 2020):
pIC50: −log10 of the molar value. Values after ≈ are worked out from the molar mass of the structure shown.

Assays:
[1] = tested on: Mycobacterium tuberculosis; assay: Antitubercular activity against Mycobacterium tuberculosis H37Rv ATCC 25618 assessed as inhibition of microbial growth incubated for 1 week by MABA method; assay type: functional; conditions: H37Rv ATCC 25618, 168 h, time 1 weeks
Method in brief: (§1)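 Microplate Alamar Blue assay in Middlebrook 7H9 broth with 10% OADC. Inoculum from fresh LJ culture was adjusted to McFarland 1 and diluted 1:20. DMSO stocks were two-fold serially diluted to final 0.125–512 µg/ml, with growth and sterile controls. Plates ran 1 week at 37 °C, then Alamar blue was added for 24 h. MIC is the lowest concentration preventing the blue-to-pink change.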

[2] = tested on: Mycobacterium tuberculosis; assay: Antitubercular activity against Mycobacterium tuberculosis Spec.192 assessed as inhibition of microbial growth incubated for 1 week by MABA method; assay type: functional; conditions: Mycobacterium tuberculosis, 192, 168 h; time 1 weeks; method in brief: as §1
[3] = tested on: Mycobacterium tuberculosis; assay: Antitubercular activity against Mycobacterium tuberculosis H37Rv ATCC 25618 assessed as inhibition of microbial growth by classical test tube method; assay type: functional
Method in brief: (§2)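 Classical test-tube serial dilution in Youmans' modified Proskauer–Beck liquid medium with 10% bovine serum. Inoculum came from 14-day-old cultures. Compounds were given as DMSO solutions (stock 10 mg/ml), diluted geometrically in medium to 3.1–100 µg/ml, and incubated at 37 °C. MIC is the minimum concentration inhibiting growth relative to a no-compound control.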

[4] = tested on: Mycobacterium tuberculosis; assay: Antitubercular activity against Mycobacterium tuberculosis Spec.192 assessed as inhibition of microbial growth by classical test tube method; assay type: functional; method in brief: as §2
Escherichia coli = assay: Antibacterial activity against Escherichia coli ATCC 25922 assessed as bacterial growth inhibition measured after 18 hrs by two-fold serial microdilution method; assay type: functional
Method in brief: (§3)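 Two-fold serial broth microdilution in MH II medium following modified CLSI procedures. Compounds were dissolved in DMSO and diluted in medium to at most 1% solvent, tested from 0.03125 to 512 μg/ml. Final inoculum 10^6 CFU/ml. MIC was taken as the lowest concentration with no visible growth after 18 h at 35 °C.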

[5] = tested on: Staphylococcus epidermidis; assay: Antibacterial activity against Staphylococcus epidermidis ATCC 35984/RP62A assessed as bacterial growth inhibition measured after 18 hrs by two-fold serial microdilution method; assay type: functional; method in brief: as §3
[6] = tested on: Staphylococcus epidermidis; assay: Antibacterial activity against Staphylococcus epidermidis ATCC 12228 assessed as bacterial growth inhibition measured after 18 hrs by two-fold serial microdilution method; assay type: functional; method in brief: as §3
[7] = tested on: Staphylococcus epidermidis; assay: Antibacterial activity against Staphylococcus epidermidis ATCC 1457 assessed as bacterial growth inhibition measured after 18 hrs by two-fold serial microdilution method; assay type: functional; method in brief: as §3
Staphylococcus aureus [8] = assay: Antibacterial activity against Staphylococcus aureus ATCC 6538 assessed as bacterial growth inhibition measured after 18 hrs by two-fold serial microdilution method; assay type: functional; method in brief: as §3
Staphylococcus aureus [9] = assay: Antibacterial activity against Staphylococcus aureus NCTC 4163 assessed as bacterial growth inhibition measured after 18 hrs by two-fold serial microdilution method; assay type: functional; method in brief: as §3
Pseudomonas aeruginosa [10] = assay: Antibacterial activity against Pseudomonas aeruginosa NCTC 6749 assessed as bacterial growth inhibition measured after 18 hrs by two-fold serial microdilution method; assay type: functional; method in brief: as §3
Pseudomonas aeruginosa [11] = assay: Antibacterial activity against Pseudomonas aeruginosa PAO1 assessed as bacterial growth inhibition measured after 18 hrs by two-fold serial microdilution method; assay type: functional; method in brief: as §3
Klebsiella pneumoniae = assay: Antibacterial activity against Klebsiella pneumoniae ATCC 10031 assessed as bacterial growth inhibition measured after 18 hrs by two-fold serial microdilution method; assay type: functional; method in brief: as §3
Proteus vulgaris = assay: Antibacterial activity against Proteus vulgaris NCTC 4635 assessed as bacterial growth inhibition measured after 18 hrs by two-fold serial microdilution method; assay type: functional; method in brief: as §3
[12] = tested on: Mycobacterium intracellulare; assay: Antimycobacterial activity against Mycobacterium intracellulare assessed as inhibition of microbial growth incubated for 1 week by MABA method; assay type: functional; conditions: 168 h, time 1 weeks
Method in brief: (§4)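 Microplate Alamar Blue assay using two-fold serial microdilution in Middlebrook 7H9 broth with 10% OADC, compounds 0.125–512 µg/ml from DMSO stocks. Inoculum came from fresh LJ culture, was adjusted to McFarland 1 and diluted 1:20. Plates were incubated 1 week at 37 °C, Alamar blue was added and plates were re-incubated 24 h. MIC was the lowest concentration preventing the blue-to-pink change. Each plate carried growth and sterile controls.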

Mycobacterium avium = assay: Antimycobacterial activity against Mycobacterium avium assessed as inhibition of microbial growth incubated for 1 week by MABA method; assay type: functional; conditions: 168 h, time 1 weeks; method in brief: as §1
Mycobacterium kansasii = assay: Antibacterial activity against Mycobacterium kansasii assessed as inhibition of microbial growth incubated for 1 week by MABA method; assay type: functional; conditions: 168 h, time 1 weeks; method in brief: as §4
[13] = tested on: Mycobacterium scrofulaceum; assay: Antibacterial activity against Mycobacterium scrofulaceum assessed as inhibition of microbial growth incubated for 1 week by MABA method; assay type: functional; conditions: 168 h, time 1 weeks; method in brief: as §4
[14] = tested on: Mycolicibacterium fortuitum; assay: Antibacterial activity against Mycobacterium fortuitum assessed as inhibition of microbial growth incubated for 1 week by MABA method; assay type: functional; conditions: 168 h, time 1 weeks; method in brief: as §4
Mycobacterium xenopi = assay: Antibacterial activity against Mycobacterium xenopi assessed as inhibition of microbial growth incubated for 1 week by MABA method; assay type: functional; conditions: 168 h, time 1 weeks; method in brief: as §4
V79 [15] = assay: Cytotoxicity against Chinese Hamster V79 cells assessed as reduction in cell viability measured after 72 hrs by MTT assay; assay type: cell-based; conditions: Cricetulus griseus, V79, 72 h
Method in brief: (§5)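 MTT viability assay on cells grown in DMEM with 10% heat-inactivated FBS, penicillin/streptomycin and 20 mM HEPES at 37 °C/5% CO2. Cells were seeded at 1×10^4 per well and allowed to adhere for 24 h, then the medium was refreshed. Compounds were added at 20–140 μM for 72 h at 37 °C, followed by MTT (0.5 mg/mL in serum-free medium) for 4 h. Untreated cells served as control. IC50 is the concentration giving 50% growth inhibition versus control.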

HaCaT [16] = assay: Cytotoxicity against human HaCaT cells assessed as reduction in cell viability measured after 72 hrs by MTT assay; assay type: cell-based; method in brief: as §5
V79 [17] = assay: Cytotoxicity against Chinese Hamster V79 cells assessed as reduction in cell viability at 100 uM measured after 72 hrs by MTT assay; assay type: cell-based, Cricetulus griseus; conditions: v79, 72 h; method in brief: as §5
HaCaT [18] = assay: Cytotoxicity against human HaCaT cells assessed as reduction in cell viability at 100 uM measured after 72 hrs by MTT assay; assay type: cell-based; method in brief: as §5
[19] = tested on: Mycobacterium scrofulaceum; assay: Potency index, ratio of isoniazid MIC to test compound MIC for antibacterial activity against Mycobacterium scrofulaceum assessed as inhibition of microbial growth incubated for 1 week by MABA method; assay type: functional; conditions: time 1 weeks

Compound | MIC [1] [µg/mL] | MIC [2] [µg/mL] | MIC [3] [µg/mL] | MIC [4] [µg/mL] | MIC (Escherichia coli) [µg/mL] | MIC [5] [µg/mL] | MIC [6] [µg/mL] | MIC [7] [µg/mL] | MIC (Staphylococcus aureus [8]) [µg/mL] | MIC (Staphylococcus aureus [9]) [µg/mL] | MIC (Pseudomonas aeruginosa [10]) [µg/mL] | MIC (Pseudomonas aeruginosa [11]) [µg/mL] | MIC (Klebsiella pneumoniae) [µg/mL] | MIC (Proteus vulgaris) [µg/mL] | other results
CN[C@@H]1[C@H](O[C@H]2[C@H](O[C@H]3[C@H](O)[C@@H](O)[C@H](N=C(N)N)[C@@H](O)[C@@H]3N=C(N)N)O[C@@H](C)[C@]2(O)C=O)O[C@@H](CO)[C@H](O)[C@H]1O [STREPTOMYCIN] | 1 | 1 | < 3.1 | < 3.1 |  |  |  |  |  |  |  |  |  |  | 
COc1ccc(NC(=S)Nc2ccccc2Br)cc1 |  |  | 50 | 50 | > 256 | > 256 | > 256 | > 256 | > 256 | > 256 | > 256 | > 256 | > 256 | > 256 | 
COc1ccc(NC(=S)Nc2ccccc2F)cc1 |  |  | 50 | 50 | > 256 | > 256 | > 256 | > 256 | > 256 | > 256 | > 256 | > 256 | > 256 | > 256 | 
COc1ccc(NC(=S)Nc2ccc(Cl)cc2)cc1 |  |  | 50 | 50 | > 256 | > 256 | > 256 | > 256 | > 256 | > 256 | > 256 | > 256 | > 256 | > 256 | 
COc1ccc(Nc2nnnn2-c2ccc(Cl)cc2)cc1 | 8 | 8 |  |  | > 256 | 256 (≈ 848 µM) | 256 (≈ 848 µM) | > 256 | > 256 | 256 (≈ 848 µM) | > 256 | > 256 | > 256 | > 256 | MIC [12]: 128 µg/mL; MIC (Mycobacterium avium): 256 µg/mL; MIC (Mycobacterium kansasii): 512 µg/mL; MIC [13]: 16 µg/mL; MIC [14]: > 512 µg/mL; MIC (Mycobacterium xenopi): 128 µg/mL; pIC50 (V79 [15]): 3.94; pIC50 (HaCaT [16]): 3.99; Activity (V79 [17]): Non-Toxic; Activity (HaCaT [18]): Non-Toxic; Ratio [19]: 4
CO[C@H]1/C=C/O[C@@]2(C)Oc3c(C)c(O)c4c(O)c(c(/C=N/N5CCN(C)CC5)c(O)c4c3C2=O)NC(=O)/C(C)=C\C=C\[C@H](C)[C@H](O)[C@@H](C)[C@@H](O)[C@@H](C)[C@H](OC(C)=O)[C@@H]1C [RIFAMPIN] | 1 | 1 | < 3.1 | < 3.1 |  |  |  |  |  |  |  |  |  |  | 
CC[C@@H](CO)NCCN[C@@H](CC)CO [ETHAMBUTOL] | 2 | 2 | < 3.1 | < 3.1 |  |  |  |  |  |  |  |  |  |  | 
COc1ccc(Nc2nnnn2-c2cccc(Cl)c2)cc1 | 8 | 8 |  |  | > 256 | > 256 | > 256 | > 256 | > 256 | > 256 | > 256 | > 256 | > 256 | > 256 | MIC [12]: 128 µg/mL; MIC (Mycobacterium avium): 64 µg/mL; MIC (Mycobacterium kansasii): 512 µg/mL; MIC [13]: 2 µg/mL; MIC [14]: 512 µg/mL; MIC (Mycobacterium xenopi): 512 µg/mL; pIC50 (V79 [15]): 3.91; pIC50 (HaCaT [16]): 3.99; Activity (V79 [17]): Non-Toxic; Activity (HaCaT [18]): Non-Toxic; Ratio [19]: 32
